Test results from ChEMBL document CHEMBL4689842, “EUbOPEN Chemogenomics Library wave 1” (2021).
“And” between values parts separate entries of the source, which are not always exact repeats. Identical values can stand only once.

System: HEK-293T
Assay: Multiplex assay against HEK293T;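 for Population Tubulin-Different-Phenotype (%): share of the cells with healthy nuclei that show this phenotype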
Assay type: toxicity, cell-based
Conditions: human
In short: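 Cells stained live at seeding with Hoechst33342, BioTracker Green Microtubule Cytoskeleton Dye, MitoTracker Red and Annexin V Alexa Fluor 680 were imaged on a CQ1 microscope at 37°C and 5% CO2 after compound addition. Their classification by CellPathfinder machine-learning gating ran from Hoechst high-intensity objects versus normal cells, to healthy, pyknosed or fragmented nuclei among normal cells, to mitotic or apoptotic among pyknosed cells. Tubulin, mitochondrial-mass and membrane-permeability phenotypes are per cents of healthy-nucleus cells.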

[1] = 12 h, 1 µM, compound concentration 1 uM, replicate 1
[2] = 12 h, 1 µM, compound concentration 1 uM, replicate 2
[3] = 12 h, 10 µM, compound concentration 10 uM, replicate 1
[4] = 12 h, 10 µM, compound concentration 10 uM, replicate 2
[5] = 24 h, 1 µM, compound concentration 1 uM, replicate 1
[6] = 24 h, 1 µM, compound concentration 1 uM, replicate 2
[7] = 24 h, 10 µM, compound concentration 10 uM, replicate 1
[8] = 24 h, 10 µM, compound concentration 10 uM, replicate 2
[9] = 48 h, 1 µM, compound concentration 1 uM, replicate 1
[10] = 48 h, 1 µM, compound concentration 1 uM, replicate 2
[11] = 48 h, 10 µM, compound concentration 10 uM, replicate 1
[12] = 48 h, 10 µM, compound concentration 10 uM, replicate 2

For CC(C)Oc1ccccc1C(=O)Nc1ccccc1C(=O)Nc1cccc(S(=O)(=O)C(F)(F)F)c1, the “Population Apoptotic (%)” value [1] was 64%, the “Population Fragmented Nuclei (%)” value [1] was 10% and the “Population Healthy Nuclei (%)” value [1] was 41%. The “Population Hoechst High Intensity Objects (%)” value [1] was 14%, the “Population Membrane Permeable-Phenotype (%)” value [1] was 3% and the “Population Mitochondria Different-Phenotype (%)” value [1] was 90%. For the same molecule, the “Population Mitotic Cells (%)” value [1] was 35%, the “Population Normal (%)” value [1] was 85% and the “Population Pyknosed Nuclei (%)” value [1] was 47%. For the same molecule, the “Population Tubulin-Different-Phenotype (%)” value [1] was 77%, the “Total Cell Count” value [1] was 237 and the “Population Apoptotic (%)” value [2] was 34%. The “Population Fragmented Nuclei (%)” value [2] was 7%, the “Population Healthy Nuclei (%)” value [2] was 37% and the “Population Hoechst High Intensity Objects (%)” value [2] was 6%. The “Population Membrane Permeable-Phenotype (%)” value [2] was 8%, the “Population Mitochondria Different-Phenotype (%)” value [2] was 58% and the “Population Mitotic Cells (%)” value [2] was 65%. For the same molecule, the “Population Normal (%)” value [2] was 93%, the “Population Pyknosed Nuclei (%)” value [2] was 55% and the “Population Tubulin-Different-Phenotype (%)” value [2] was 76%. The “Total Cell Count” value [2] was 214, the “Population Fragmented Nuclei (%)” value [3] was 11% and the “Population Healthy Nuclei (%)” value [3] was 31%. For the same molecule, the “Population Hoechst High Intensity Objects (%)” value [3] was 13%, the “Population Membrane Permeable-Phenotype (%)” value [3] was 6% and the “Population Mitochondria Different-Phenotype (%)” value [3] was 91%. For the same molecule, the “Population Mitotic Cells (%)” value [3] was 34%, the “Population Normal (%)” value [3] was 87% and the “Population Pyknosed Nuclei (%)” value [3] was 57%. The “Population Tubulin-Different-Phenotype (%)” value [3] was 87%, the “Total Cell Count” value [3] was 300 and the “Population Apoptotic (%)” value [4] was 66%. The “Population Fragmented Nuclei (%)” value [4] was 7%, the “Population Healthy Nuclei (%)” value [4] was 21% and the “Population Hoechst High Intensity Objects (%)” value [4] was 4%. The “Population Membrane Permeable-Phenotype (%)” value [4] was 9%, the “Population Mitochondria Different-Phenotype (%)” value [4] was 71% and the “Population Mitotic Cells (%)” value [4] was 33%. The “Population Normal (%)” value [4] was 95%, the “Population Pyknosed Nuclei (%)” value [4] was 71% and the “Population Tubulin-Different-Phenotype (%)” value [4] was 83%. For the same molecule, the “Total Cell Count” value [4] was 206, the “Population Apoptotic (%)” value [5] was 64% and the “Population Fragmented Nuclei (%)” value [5] was 16%. For the same molecule, the “Population Healthy Nuclei (%)” value [5] was 44%, the “Population Hoechst High Intensity Objects (%)” value [5] was 14% and the “Population Membrane Permeable-Phenotype (%)” value [5] was 0%. For the same molecule, the “Population Mitochondria Different-Phenotype (%)” value [5] was 90%, the “Population Mitotic Cells (%)” value [5] was 35% and the “Population Normal (%)” value [5] was 85%. For the same molecule, the “Population Pyknosed Nuclei (%)” value [5] was 38%, the “Population Tubulin-Different-Phenotype (%)” value [5] was 67% and the “Total Cell Count” value [5] was 263. For the same molecule, the “Population Apoptotic (%)” value [6] was 42%, the “Population Fragmented Nuclei (%)” value [6] was 8% and the “Population Healthy Nuclei (%)” value [6] was 50%. The “Population Hoechst High Intensity Objects (%)” value [6] was 3%, the “Population Membrane Permeable-Phenotype (%)” value [6] was 3% and the “Population Mitochondria Different-Phenotype (%)” value [6] was 66%. The “Population Mitotic Cells (%)” value [6] was 58%, the “Population Normal (%)” value [6] was 96% and the “Population Pyknosed Nuclei (%)” value [6] was 41%. For the same molecule, the “Population Tubulin-Different-Phenotype (%)” value [6] was 83%, the “Total Cell Count” value [6] was 253 and the “Population Apoptotic (%)” value [7] was 61%. The “Population Fragmented Nuclei (%)” value [7] was 18%, the “Population Healthy Nuclei (%)” value [7] was 31% and the “Population Hoechst High Intensity Objects (%)” value [7] was 11%. For the same molecule, the “Population Membrane Permeable-Phenotype (%)” value [7] was 4%, the “Population Mitochondria Different-Phenotype (%)” value [7] was 94% and the “Population Mitotic Cells (%)” value [7] was 38%. For the same molecule, the “Population Normal (%)” value [7] was 88%, the “Population Pyknosed Nuclei (%)” value [7] was 49% and the “Population Tubulin-Different-Phenotype (%)” value [7] was 77%. For the same molecule, the “Total Cell Count” value [7] was 332, the “Population Apoptotic (%)” value [8] was 78% and the “Population Fragmented Nuclei (%)” value [8] was 7%. The “Population Healthy Nuclei (%)” value [8] was 25%, the “Population Hoechst High Intensity Objects (%)” value [8] was 3% and the “Population Membrane Permeable-Phenotype (%)” value [8] was 9%. The “Population Mitochondria Different-Phenotype (%)” value [8] was 84%, the “Population Mitotic Cells (%)” value [8] was 21% and the “Population Normal (%)” value [8] was 96%. For the same molecule, the “Population Pyknosed Nuclei (%)” value [8] was 67%, the “Population Tubulin-Different-Phenotype (%)” value [8] was 81% and the “Total Cell Count” value [8] was 217. For the same molecule, the “Population Apoptotic (%)” value [9] was 63%, the “Population Fragmented Nuclei (%)” value [9] was 19% and the “Population Healthy Nuclei (%)” value [9] was 43%. The “Population Hoechst High Intensity Objects (%)” value [9] was 16%, the “Population Membrane Permeable-Phenotype (%)” value [9] was 2% and the “Population Mitochondria Different-Phenotype (%)” value [9] was 66%. The “Population Mitotic Cells (%)” value [9] was 36%, the “Population Normal (%)” value [9] was 83% and the “Population Pyknosed Nuclei (%)” value [9] was 36%. The “Population Tubulin-Different-Phenotype (%)” value [9] was 50%, the “Total Cell Count” value [9] was 286 and the “Population Apoptotic (%)” value [10] was 25%. For the same molecule, the “Population Fragmented Nuclei (%)” value [10] was 6%, the “Population Healthy Nuclei (%)” value [10] was 73% and the “Population Hoechst High Intensity Objects (%)” value [10] was 5%. For the same molecule, the “Population Membrane Permeable-Phenotype (%)” value [10] was 3%, the “Population Mitochondria Different-Phenotype (%)” value [10] was 46% and the “Population Mitotic Cells (%)” value [10] was 74%. The “Population Normal (%)” value [10] was 94%, the “Population Pyknosed Nuclei (%)” value [10] was 19% and the “Population Tubulin-Different-Phenotype (%)” value [10] was 74%. For the same molecule, the “Total Cell Count” value [10] was 393, the “Population Apoptotic (%)” value [11] was 59% and the “Population Fragmented Nuclei (%)” value [11] was 35%. The “Population Healthy Nuclei (%)” value [11] was 30%, the “Population Hoechst High Intensity Objects (%)” value [11] was 13% and the “Population Membrane Permeable-Phenotype (%)” value [11] was 3%. The “Population Mitochondria Different-Phenotype (%)” value [11] was 89%, the “Population Mitotic Cells (%)” value [11] was 40% and the “Population Normal (%)” value [11] was 86%. The “Population Pyknosed Nuclei (%)” value [11] was 34%, the “Population Tubulin-Different-Phenotype (%)” value [11] was 50% and the “Total Cell Count” value [11] was 401. For the same molecule, the “Population Apoptotic (%)” value [12] was 58%, the “Population Fragmented Nuclei (%)” value [12] was 16% and the “Population Healthy Nuclei (%)” value [12] was 26%. The “Population Hoechst High Intensity Objects (%)” value [12] was 5%, the “Population Membrane Permeable-Phenotype (%)” value [12] was 15% and the “Population Mitochondria Different-Phenotype (%)” value [12] was 64%. The “Population Mitotic Cells (%)” value [12] was 41%, the “Population Normal (%)” value [12] was 94% and the “Population Pyknosed Nuclei (%)” value [12] was 56%. For the same molecule, the “Population Tubulin-Different-Phenotype (%)” value [12] was 79% and the “Total Cell Count” value [12] was 251.
With Cc1cc(C)c(-n2ccn3nc(-c4cccnc4)cc23)cc1NC(=O)c1cc(C#N)cc(S(F)(F)(F)(F)F)c1 [BAY-826] the “Population Apoptotic (%)” value [1] was 30%, the “Population Fragmented Nuclei (%)” value [1] was 14% and 17% and the “Population Healthy Nuclei (%)” value [1] was 56% and 57%. For the same molecule, the “Population Hoechst High Intensity Objects (%)” value [1] was 14% and 13%, the “Population Membrane Permeable-Phenotype (%)” value [1] was 36% and 23% and the “Population Mitochondria Different-Phenotype (%)” value [1] was 25% and 17%. The “Population Mitotic Cells (%)” value [1] was 69%, the “Population Normal (%)” value [1] was 85% and 86% and the “Population Pyknosed Nuclei (%)” value [1] was 28% and 24%. For the same molecule, the “Population Tubulin-Different-Phenotype (%)” value [1] was 93% and 58%, the “Total Cell Count” value [1] was 624 and 510 and the “Population Fragmented Nuclei (%)” value [2] was 4% and 6%. The “Population Healthy Nuclei (%)” value [2] was 75% and 83%, the “Population Hoechst High Intensity Objects (%)” value [2] was 3% and the “Population Membrane Permeable-Phenotype (%)” value [2] was 34% and 17%. The “Population Mitochondria Different-Phenotype (%)” value [2] was 32% and 19%, the “Population Mitotic Cells (%)” value [2] was 79% and 93% and the “Population Normal (%)” value [2] was 96%. The “Population Pyknosed Nuclei (%)” value [2] was 20% and 9%, the “Population Tubulin-Different-Phenotype (%)” value [2] was 98% and 82% and the “Total Cell Count” value [2] was 1184 and 1372. The “Population Apoptotic (%)” value [5] was 35% and 25%, the “Population Fragmented Nuclei (%)” value [5] was 12% and 11% and the “Population Healthy Nuclei (%)” value [5] was 66% and 76%. For the same molecule, the “Population Hoechst High Intensity Objects (%)” value [5] was 12% and 7%, the “Population Membrane Permeable-Phenotype (%)” value [5] was 33% and 20% and the “Population Mitochondria Different-Phenotype (%)” value [5] was 28% and 16%. The “Population Mitotic Cells (%)” value [5] was 64% and 75%, the “Population Normal (%)” value [5] was 87% and 92% and the “Population Pyknosed Nuclei (%)” value [5] was 20% and 12%. For the same molecule, the “Population Tubulin-Different-Phenotype (%)” value [5] was 95% and 76%, the “Total Cell Count” value [5] was 622 and 545 and the “Population Apoptotic (%)” value [6] was 9% and 14%. The “Population Healthy Nuclei (%)” value [6] was 78% and 68%, the “Population Hoechst High Intensity Objects (%)” value [6] was 4% and the “Population Membrane Permeable-Phenotype (%)” value [6] was 22% and 17%. For the same molecule, the “Population Mitotic Cells (%)” value [6] was 90% and 85%, the “Population Normal (%)” value [6] was 95% and the “Population Tubulin-Different-Phenotype (%)” value [6] was 87%. The “Total Cell Count” value [6] was 2013 and 1166.
